ChEMBL document CHEMBL3526118, “Combination of GSH trapping and time-dependent inhibition assays as a predictive method of drugs generating highly reactive metabolites” (Drug Metab Dispos, 2011)

Assays:
Liver microsome [1] = assay: Covalent binding in human liver microsomes measured per mg of protein using radiolabelled compound at 10 uM after 1 hr incubation by liquid scintillation counting
Liver microsome [2] = assay: Metabolic activation in human liver microsomes assessed as [3H]GSH adduct formation rate measured per mg of protein at 100 uM by [3H]GSH trapping assay
[3] = Intrinsic clearance for reactive metabolites formation per mg of protein based on cytochrome P450 (unknown origin) inactivation rate by TDI assay; conditions: human
[4] = Intrinsic clearance for reactive metabolites formation assessed as summation of [3H]GSH adduct formation rate-based reactive metabolites formation and cytochrome P450 (unknown origin) inactivation rate-based reactive metabolites formation; conditions: human
Liver microsome [5] = conditions: human, microsomes, 100 µM
CYP1A2 = molecular target: T1, CYP1A2 (Homo sapiens, UniProt P05177); assay: in vitro
T1 sequence (P05177 whole entry): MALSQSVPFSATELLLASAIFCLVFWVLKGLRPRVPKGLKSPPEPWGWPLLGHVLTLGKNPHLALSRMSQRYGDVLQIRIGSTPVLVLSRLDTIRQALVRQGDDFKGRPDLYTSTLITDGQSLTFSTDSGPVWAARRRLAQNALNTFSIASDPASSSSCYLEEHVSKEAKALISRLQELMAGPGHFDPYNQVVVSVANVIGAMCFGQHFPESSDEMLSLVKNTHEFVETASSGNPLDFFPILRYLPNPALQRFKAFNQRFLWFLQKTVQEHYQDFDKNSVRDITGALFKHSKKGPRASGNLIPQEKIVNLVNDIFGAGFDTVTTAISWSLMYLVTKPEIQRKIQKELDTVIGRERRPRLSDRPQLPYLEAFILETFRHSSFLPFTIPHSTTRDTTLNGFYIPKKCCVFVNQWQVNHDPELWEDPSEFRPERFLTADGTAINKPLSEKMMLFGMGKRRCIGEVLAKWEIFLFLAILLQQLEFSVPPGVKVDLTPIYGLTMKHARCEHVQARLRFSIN

CYP2B6 = molecular target: T2, CYP2B6 (Homo sapiens, UniProt P20813); assay: in vitro
T2 sequence (P20813 whole entry): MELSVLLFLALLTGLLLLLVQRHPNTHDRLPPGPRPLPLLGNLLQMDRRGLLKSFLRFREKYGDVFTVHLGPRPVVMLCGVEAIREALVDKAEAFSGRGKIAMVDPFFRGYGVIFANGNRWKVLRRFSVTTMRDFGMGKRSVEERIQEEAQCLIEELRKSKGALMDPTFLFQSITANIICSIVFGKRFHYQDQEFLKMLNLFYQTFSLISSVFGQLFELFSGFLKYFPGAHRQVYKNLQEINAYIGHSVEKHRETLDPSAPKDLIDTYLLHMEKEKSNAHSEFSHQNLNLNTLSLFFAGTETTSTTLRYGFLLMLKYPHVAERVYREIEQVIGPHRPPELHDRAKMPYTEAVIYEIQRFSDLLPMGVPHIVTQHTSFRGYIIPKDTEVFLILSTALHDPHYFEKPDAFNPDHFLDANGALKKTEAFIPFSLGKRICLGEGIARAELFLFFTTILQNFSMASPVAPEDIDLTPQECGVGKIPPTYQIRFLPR

CYP2C9 = CYP2C9 (Homo sapiens, UniProt P11712); assay: in vitro
Chain of CYP2C9 (P11712 whole entry): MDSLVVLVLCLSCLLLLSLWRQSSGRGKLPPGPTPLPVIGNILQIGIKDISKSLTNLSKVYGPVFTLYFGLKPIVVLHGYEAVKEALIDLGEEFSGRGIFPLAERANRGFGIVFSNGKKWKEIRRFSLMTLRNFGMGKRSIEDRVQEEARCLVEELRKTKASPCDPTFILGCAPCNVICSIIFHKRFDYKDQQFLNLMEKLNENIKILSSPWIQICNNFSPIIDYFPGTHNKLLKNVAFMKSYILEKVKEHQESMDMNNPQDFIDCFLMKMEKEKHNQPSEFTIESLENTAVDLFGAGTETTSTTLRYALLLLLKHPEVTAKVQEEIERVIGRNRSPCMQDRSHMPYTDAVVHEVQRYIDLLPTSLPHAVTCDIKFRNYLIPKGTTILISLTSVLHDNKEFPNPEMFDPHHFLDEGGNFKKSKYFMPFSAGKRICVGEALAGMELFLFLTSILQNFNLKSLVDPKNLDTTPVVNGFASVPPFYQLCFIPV

CYP2C19 = CYP2C19 (Homo sapiens, UniProt P33261); assay: in vitro
Chain of CYP2C19 (P33261 whole entry): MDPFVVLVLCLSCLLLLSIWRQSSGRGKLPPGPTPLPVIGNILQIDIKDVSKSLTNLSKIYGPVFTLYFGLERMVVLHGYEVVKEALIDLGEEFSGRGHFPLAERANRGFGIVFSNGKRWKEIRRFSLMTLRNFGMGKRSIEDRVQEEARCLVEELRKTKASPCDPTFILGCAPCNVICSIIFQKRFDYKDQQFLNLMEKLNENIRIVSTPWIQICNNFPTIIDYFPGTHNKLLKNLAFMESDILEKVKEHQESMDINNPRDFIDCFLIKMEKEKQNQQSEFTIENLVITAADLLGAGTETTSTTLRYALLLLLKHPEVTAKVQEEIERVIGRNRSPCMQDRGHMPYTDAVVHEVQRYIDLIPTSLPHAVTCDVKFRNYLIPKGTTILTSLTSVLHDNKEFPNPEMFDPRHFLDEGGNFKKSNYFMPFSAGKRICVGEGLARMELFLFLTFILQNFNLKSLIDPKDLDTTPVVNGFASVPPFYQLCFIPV

CYP2D6 = CYP2D6 (Homo sapiens, UniProt P10635); assay: in vitro
Chain of CYP2D6 (P10635 whole entry): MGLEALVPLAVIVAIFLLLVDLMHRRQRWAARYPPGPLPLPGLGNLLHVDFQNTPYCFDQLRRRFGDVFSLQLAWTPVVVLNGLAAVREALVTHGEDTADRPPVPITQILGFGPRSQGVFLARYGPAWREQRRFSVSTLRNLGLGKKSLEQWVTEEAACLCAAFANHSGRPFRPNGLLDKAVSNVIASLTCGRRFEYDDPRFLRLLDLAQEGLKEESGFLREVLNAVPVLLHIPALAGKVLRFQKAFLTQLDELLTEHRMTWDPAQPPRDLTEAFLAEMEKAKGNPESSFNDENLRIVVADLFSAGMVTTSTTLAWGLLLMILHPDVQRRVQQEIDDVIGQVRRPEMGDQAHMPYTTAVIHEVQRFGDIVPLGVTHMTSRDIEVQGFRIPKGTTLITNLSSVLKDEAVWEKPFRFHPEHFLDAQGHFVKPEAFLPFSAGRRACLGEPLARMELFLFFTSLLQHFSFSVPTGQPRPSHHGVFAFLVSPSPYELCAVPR

CYP3A4 = CYP3A4 (Homo sapiens, UniProt P08684); assay: in vitro
Chain of CYP3A4 (P08684 whole entry): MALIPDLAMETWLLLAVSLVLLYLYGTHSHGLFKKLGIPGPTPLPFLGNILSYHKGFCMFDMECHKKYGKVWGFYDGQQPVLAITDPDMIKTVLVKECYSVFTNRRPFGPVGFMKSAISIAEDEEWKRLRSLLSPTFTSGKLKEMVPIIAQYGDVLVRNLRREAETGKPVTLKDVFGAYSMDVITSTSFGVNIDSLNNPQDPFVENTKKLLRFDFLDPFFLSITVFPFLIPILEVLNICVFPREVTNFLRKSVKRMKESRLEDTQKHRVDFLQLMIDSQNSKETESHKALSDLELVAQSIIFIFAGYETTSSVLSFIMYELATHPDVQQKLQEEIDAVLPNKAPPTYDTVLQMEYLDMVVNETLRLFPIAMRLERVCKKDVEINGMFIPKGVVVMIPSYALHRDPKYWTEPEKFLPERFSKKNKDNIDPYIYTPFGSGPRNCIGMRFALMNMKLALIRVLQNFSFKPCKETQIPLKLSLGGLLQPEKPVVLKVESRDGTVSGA

CYP2C8 [6] = molecular target: T3, CYP2C8 (Homo sapiens, UniProt P10632); assay: in vitro
T3 sequence (P10632 whole entry): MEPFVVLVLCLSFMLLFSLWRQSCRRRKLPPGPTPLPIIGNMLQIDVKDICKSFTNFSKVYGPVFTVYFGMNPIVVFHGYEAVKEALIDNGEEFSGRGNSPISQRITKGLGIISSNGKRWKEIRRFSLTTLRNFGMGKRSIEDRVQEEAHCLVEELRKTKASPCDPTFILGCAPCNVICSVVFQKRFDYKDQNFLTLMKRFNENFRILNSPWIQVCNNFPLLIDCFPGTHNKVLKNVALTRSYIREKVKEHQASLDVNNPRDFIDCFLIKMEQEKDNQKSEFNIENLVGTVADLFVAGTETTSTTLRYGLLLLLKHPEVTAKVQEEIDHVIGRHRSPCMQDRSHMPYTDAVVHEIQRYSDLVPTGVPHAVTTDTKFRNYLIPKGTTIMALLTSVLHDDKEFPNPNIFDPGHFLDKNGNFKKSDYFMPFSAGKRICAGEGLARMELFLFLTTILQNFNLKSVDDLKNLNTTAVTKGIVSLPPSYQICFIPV

CYP2C8 [7] = molecular target: T3, CYP2C8; assay: Time dependent inhibition of CYP2C8 (unknown origin) at 30 uM by LC/MS system; format: ADME
Summary of the method: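 CYP2C8 in human liver microsomes (1.0 mg/mL in preincubation), 0.1 M sodium phosphate, NADPH-generating system. Preincubation 0 or 30 min, then ten-fold dilution into incubation with 10 μM paclitaxel (final) for 10 min. Activity is taken relative to the matched no-inhibitor control. % inactivation = 100 × [1 − %control(30 min)/%control(0 min)]; threshold 10%.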

CYP2C8 [8] = molecular target: T3, CYP2C8; assay: Time dependent inhibition of CYP2C8 (unknown origin) at 10 uM by LC/MS system; format: ADME
Summary of the method: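 CYP2C8 in human liver microsomes (1.0 mg/mL in preincubation), 0.1 M sodium phosphate, NADPH-generating system. Preincubation 0 or 30 min, then ten-fold dilution into incubation with 10 μM paclitaxel (final) for 10 min.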

SMILES	PB (Liver microsome [1])	Drug metabolism (Liver microsome [2])	inhibition at 100 µM (CYP1A2)	inhibition at 100 µM (CYP2B6)	inhibition at 100 µM (CYP2C19; microsomes)	inhibition at 30 µM (CYP2C8 [7])	inhibition at 10 µM (CYP2C8 [8])	clearance [3]	clearance [4]	CLH (Liver microsome [5])	inhibition at 100 µM (CYP2C9)	inhibition at 100 µM (CYP2C19; human liver microsomes)	inhibition at 100 µM (CYP2D6)	inhibition at 100 µM (CYP3A4)	inhibition at 100 µM (CYP2C8 [6])
Cc1ccnc2c1NC(=O)c1cccnc1N2C1CC1 [NEVIRAPINE]	19.1 pmol	1.2 pmol/min	< 10%	< 10%	–	–	–	0.001 µL/min/mg	0.013 µL/min/mg	0.012 µL/min/mg	< 10%	12%	< 10%	< 10%	< 10%
Cc1cc2c(s1)Nc1ccccc1N=C2N1CCN(C)CC1 [OLANZAPINE]	138.9 pmol	11.3 pmol/min	< 10%	< 10%	–	–	–	0.006 µL/min/mg	0.119 µL/min/mg	0.113 µL/min/mg	< 10%	< 10%	63%	< 10%	< 10%
O=C1NC(=O)C(c2ccccc2)(c2ccccc2)N1 [PHENYTOIN]	4.4 pmol	1.2 pmol/min	< 10%	< 10%	< 10%	–	–	–	0.012 µL/min/mg	0.012 µL/min/mg	< 10%	–	< 10%	< 10%	< 10%
CC(=O)CC(c1ccccc1)c1c(O)c2ccccc2oc1=O (centres undefined) [WARFARIN]	15.9 pmol	metabolite_not_detected	19%	< 10%	–	–	–	0.003 µL/min/mg	0.003 µL/min/mg	–	< 10%	< 10%	< 10%	< 10%	< 10%

Continued, in another order:

PB (Liver microsome [1])	Drug metabolism (Liver microsome [2])	inhibition at 100 µM (CYP1A2)	inhibition at 100 µM (CYP2B6)	inhibition at 100 µM (CYP2C19; microsomes)	inhibition at 30 µM (CYP2C8 [7])	inhibition at 10 µM (CYP2C8 [8])	SMILES	clearance [3]	clearance [4]	CLH (Liver microsome [5])	inhibition at 100 µM (CYP2C9)	inhibition at 100 µM (CYP2C19; human liver microsomes)	inhibition at 100 µM (CYP2D6)	inhibition at 100 µM (CYP3A4)	inhibition at 100 µM (CYP2C8 [6])
353 pmol	metabolite_not_detected	< 10%	38%	–	< 10%	–	CCc1ccc(CCOc2ccc(CC3SC(=O)NC3=O)cc2)nc1 (centres undefined) [PIOGLITAZONE]	0.036 µL/min/mg	0.036 µL/min/mg	–	< 10%	< 10%	< 10%	61%	–
516.1 pmol	2.2 pmol/min	< 10%	< 10%	–	–	< 10%	CN(CCOc1ccc(CC2SC(=O)NC2=O)cc1)c1ccccn1 (centres undefined) [ROSIGLITAZONE]	0.028 µL/min/mg	0.048 µL/min/mg	0.022 µL/min/mg	< 10%	< 10%	–	–	–
11.5 pmol	metabolite_not_detected	< 10%	< 10%	< 10%	–	< 10%	CC/C(=C(\c1ccccc1)c1ccc(OCCN(C)C)cc1)c1ccccc1 [TAMOXIFEN]	–	–	–	–	–	–	< 10%	–
